Compound activity (PubChem)
In the library only some 4.7% were active in any assay of this set; here they are far more common.
ADAM17 inh: ADAM17 inhibitors, primary screen, biochemical, QFRET | Disintegrin and metalloproteinase domain-containing protein 17 (Homo sapiens), P78536 | recombinant ADAM17, EDANS/DABCYL FRET peptide cleavage | inhibition, % at 6.95 µM | 0.83% of 370,000 active | AID 720648, 2013;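 active = inhibition above the mean of compounds lying between control limits plus 3 SD, set per campaign, cut at about 8.5% in these data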;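 note: 0% = DMSO-only wells as the low control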
Target sequence (P78536 215-824 limits assumed): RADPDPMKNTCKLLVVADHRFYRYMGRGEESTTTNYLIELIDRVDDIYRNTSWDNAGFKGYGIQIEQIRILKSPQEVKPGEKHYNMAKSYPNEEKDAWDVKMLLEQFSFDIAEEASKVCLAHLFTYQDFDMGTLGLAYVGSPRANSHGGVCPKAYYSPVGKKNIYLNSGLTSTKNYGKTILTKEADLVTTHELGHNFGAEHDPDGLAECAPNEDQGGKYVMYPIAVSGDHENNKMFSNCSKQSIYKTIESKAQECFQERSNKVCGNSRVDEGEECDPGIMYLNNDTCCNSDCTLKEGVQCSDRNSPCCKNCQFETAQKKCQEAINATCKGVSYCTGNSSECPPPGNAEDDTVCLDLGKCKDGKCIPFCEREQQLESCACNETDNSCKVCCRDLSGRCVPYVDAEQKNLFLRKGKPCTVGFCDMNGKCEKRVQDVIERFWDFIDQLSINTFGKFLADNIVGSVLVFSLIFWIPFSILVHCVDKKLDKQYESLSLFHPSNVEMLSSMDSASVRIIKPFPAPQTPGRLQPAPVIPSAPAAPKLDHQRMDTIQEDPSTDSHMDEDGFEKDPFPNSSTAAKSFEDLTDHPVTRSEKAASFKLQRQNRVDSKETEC
ADAM10 inh: human ADAM10 inhibitors, primary screen, biochemical, QFRET, HTS. AID 720582, 2013. 0.62% of 370,000 active. recombinant ADAM10, EDANS/DABCYL FRET peptide cleavage, 3 h. inhibition, % at 7 µM. Disintegrin and metalloproteinase domain-containing protein 10 (Homo sapiens), O14672;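 active = inhibition above a per-campaign cutoff equal to the mean of compounds falling between control-based bounds plus 3 SD, cut at about 20% in these data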;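 note: 0% = DMSO wells while the 100% control is not disclosed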
SKN-1 inh: suppressors of acrylamide-induced Pgst-4::GFP reporter in worms, primary screen, SKN-1 inhibitor project, whole organism, uHTS, GFP/RFP fluorescence ratio, strain VP596 | C. elegans VP596 Pgst-4::GFP/RFP ratio, 24 h | AID 624304, 2012 | 0.49% of 360,000 active | inhibition, % at 21.8 µM;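 active = interference check ratio from 0.5 to 1.5 plus GFP to RFP signal ratio inhibition reaching or exceeding a fixed threshold, cut at about 30% in these data, passing the limit was not always enough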
GRIN3A LBD mod: binders of NR3A ligand-binding domain, primary screen, biophysical, differential scanning fluorimetry, uHTS. NR3A LBD differential scanning fluorimetry, Tm shift; 0% = protein alone, 100% = glycine-bound protein. Tm shift relative to glycine control, % at 25 µM. Glutamate receptor ionotropic, NMDA 3A (GRIN3A) ligand-binding domain. 2.5% of 340,000 active;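 active = melting temperature shift of at least 10% of the positive control shift, at one fixed dose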
MPTP block: mitochondrial permeability transition pore inhibitors, primary screen, biochemical, isolated mouse mitochondria, absorbance. Ca2+ swelling absorbance, 30 min. inhibition, % at 10 µM. 1.4% of 360,000 active. AID 602449, 2012;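 active = inhibition of 50% or more, scaled per plate between neutral and stimulator controls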;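 note: 0% = DMSO wells given calcium and 100% = 1 mM EGTA wells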
MT1-MMP act inh: blockers of MT1-MMP proenzyme processing, primary screen, HT1080 RFP-PRO-GFP cells, GFP/RFP fluorescence | GFP/RFP ratio fluorescence, overnight; percent of plate control window, DMSO zero | Matrix metalloproteinase-14 (Homo sapiens), P50281 | AID 651647, 2012 | 0.061% of 360,000 active | GFP/RFP ratio change, % at 20 µM;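 active = GFP/RFP ratio change of at least 30% with cell ATP level not reduced by more than half and red fluorescence within 50% of control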
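Compound: 20 µM single dose, 1% DMSO / System: HT1080 RFP-PRO-GFP cells / Controls: DMSO and RFP-L50D-GFP cell wells / Read-out basis: GFP/RFP fluorescence ratio / Schedule: overnight compound exposure at 37 °C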
Rh123 counter: fluorescence retest of MPTP screen hits in isolated mitochondria, single concentration | shares compounds with MPTP block | inhibition, % at 10 µM | AID 624504, 2012 | 78% of 5,000 active | membrane potential, Rhodamine 123 fluorescence; in the data active = inhibition above about 22%;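 note: 0% = DMSO vehicle and 100% = positive control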
MPTP abs DR: mitochondrial permeability transition pore inhibitors, dose response, biochemical, absorbance, uHTS hits; shares compounds with MPTP block; isolated mitochondria swelling; IC50, µM; 58% of 780 active; AID 651561, 2012; in the data active = IC50 below about 20 µM
MPTP counter DR: fluorescent counter-screen in isolated mitochondria, dose response, counter-screen for MPTP inhibitor project, biochemical, fluorescence, uHTS hits. AID 651564, 2012. shares compounds with MPTP block. 49% of 780 active. IC50, µM. isolated mitochondria counterscreen, fluorescence read-out; in the data active = IC50 below about 80 µM
* marks the source's active call; other numbers are inactive results; i = inactive; nt = not tested or not shown; ! = not confirmed by another sample.

SMILES	ADAM17 inh	ADAM10 inh	SKN-1 inh	GRIN3A LBD mod	MPTP block	MT1-MMP act inh	Rh123 counter	others
COc1ccc(C(=O)Oc2ccc(/C=N/NC(=O)c3ccccc3OC)cc2[N+](=O)[O-])cc1	-2	0	2	1	-15	0	nt
c1ccc(Sc2cccc3ccccc23)c(CNC2=NCCN2)c1	1	13	3	-3	101*	-6	29*
CCOC(=O)c1sc(NC(=O)Nc2ccccc2Cl)cc1C	2	10	1	28*	72*	0	60*
COc1ccc(NC(=O)c2cn(-c3ccccc3)nc2-c2ccncc2)cc1	-1	-6	7	-3	0	-7	nt
OC(c1ccccc1)c1nc(-c2cccc(F)c2)cs1 (configuration not stated)	2	11	0	nt	0	-1	nt
Cc1ccc(NC(=O)c2cc(S(=O)(=O)N3CCOCC3)cn2C)cc1F	1	2	9	5	0	20	nt
CC(C)OC(=O)NCCOC(=O)Nc1cccc(Cl)c1	-1	4	-9	1	100*	3	93*
CCCNC(=O)CN(C)S(=O)(=O)c1c(C)cc(C)cc1C	-2	1	-15	-3	-1	1	nt
COC(=O)/C=C1/SC(=Nc2ccc(Cl)c(Cl)c2)NC1=O	-1	4	9	18*	58*	1	25*
COc1ccc(Cn2cc(CN3CCc4onc(-c5ccc(Br)cc5)c4C3=O)nn2)cc1	3	5	8	nt	2	2	nt
O=C(CSc1nnc2ccccn12)NCCc1ccc(F)cc1	-5	-8	-2	0	-2	0	nt
Cc1cccc(NC2=NC(C)(C)N=C(N)N2)c1	-2	6	4	-1	1	-11	nt
COc1ccc(CN2CCC(CO)(CCOc3ccccc3)CC2)cc1C	-2	5	10	0	68*	6	-2	MPTP abs DR=20*;MPTP counter DR=>80
COc1cc(CNc2ncnc3c2[nH]c2ccc(C)cc23)cc(OC)c1	-60	-145	-11	8	86*	4	83*
Oc1ccc(Cl)cc1CNc1ccc(Br)cn1	7	17	-4	-2	58*	5	62*
O=C1Nc2ccc(Br)cc2C1(O)c1ccccc1 (configuration not stated)	-1	6	-2	-1	-1	0	nt
CCOc1ccc(Nc2c3ccccc3nc3ccccc23)cc1	-169	-462	9	-1	96*	17	85*
CC(C)CCN1C(=O)c2ccc(C(=O)Nc3ccc(Br)cc3C(=O)O)cc2C1=O	1	6	-14	0	93*	2	46*
CCC1=NN(C(=O)c2cccc(Br)c2)C(O)(c2ccc(Br)cc2)C1 (configuration not stated)	0	4	2	5	84*	-6	89*
CN(C)CCCN(C(=O)c1ccc(S(=O)(=O)N2CCc3ccccc3C2)cc1)c1nc2c(F)cc(F)cc2s1	nt	nt	7	nt	91*	1	-9
CCCCN(C)c1c(C)nc2ccc(C(=O)NCCOc3ccc(OC)cc3)cn12	nt	nt	-3	nt	96*	-10	78*
CCN(CC)CCSC(=O)C(c1ccccc1)c1ccccc1	-2	-3	-2	nt	65*	2	-2	MPTP abs DR=i;MPTP counter DR=>80
CNC(=S)NNC(=O)COc1ccccc1C	0	-2	8	-4	0	-1	nt
S=C(Nc1ccc(Cl)cc1)Nc1ccc2cn[nH]c2c1	-9	-24	1	26*	93*	4	89*
O=C(Nc1cccc(F)c1)NC1(C(=O)N2CCC(O)CC2)CCCCC1	-1	7	-2	0	-1	-2	nt
SMILES	ADAM17 inh	ADAM10 inh	SKN-1 inh	GRIN3A LBD mod	MPTP block	MT1-MMP act inh	Rh123 counter	others
Cc1[nH]c(=O)[nH]c(=O)c1S(=O)(=O)N1CCCc2ccccc21	-1	-8	-1	-1	-2	1	nt
c1ccc(COc2ccc(-c3cc4nc(NCCCn5ccnc5)ccn4n3)cc2)cc1	-33	-89	12	nt	1	4	nt
CC(Sc1nc(N)cc(=O)[nH]1)C(=O)Nc1sc2c(c1C#N)CCCC2 (configuration not stated)	0	1	-1	-2	76*	-7	94*
COc1cccc(C(=O)N(Cc2cccs2)C2CCS(=O)(=O)C2)c1 (configuration not stated)	-8	1	5	1	1	-2	nt
O=C(Nc1cccc(C(F)(F)F)c1)Nc1ccc(N2CCCC2)c(S(=O)(=O)Nc2ccccc2Cl)c1	4	13	6	30*	94*	-36	41*
COC(=O)c1ccc(NC(=O)N2CCCC(C(=O)c3ccccc3OC)C2)cc1 (configuration not stated)	3	2	-16	6	70*	1	75*
O=[N+]([O-])c1ccc(NC(=S)N2CCc3ccccc3C2)cc1	8	12	23	-3	58*	0	65*
CCCCCCCCCCCCCCCC(=O)OCC1OC(n2ccc(N)nc2=O)C(O)C1O (configuration not stated)	-2	-2	-4	-3	-1	-13	nt
Cc1nnsc1NC(=O)OCc1ccccc1Cl	1	-9	6	-3	-9	-1	nt
COc1ccc(C)cc1-n1nnnc1SCc1cc(=O)n2cc(C)ccc2n1	-11	-20	-14	1	52*	-12	3	MPTP abs DR=i;MPTP counter DR=21*
Nc1ccn([C@@H]2O[C@H](CNCc3cccc4c3sc3ccccc34)[C@@H](O)[C@H]2O)c(=O)n1	-3	-2	1	nt	-1	2	nt
COC(=O)C1CC(=O)c2ccsc2C1 (configuration not stated)	0	-4	-2	1	1	-2	nt
Cc1c(C(=O)NCc2ccc(F)cc2)sc(=O)n1Cc1ccc(Cl)c(Cl)c1	5	5	13	nt	-1	3	nt
Fc1ccc(NC(=S)Nc2ccc(F)c(Cl)c2)cc1Cl	nt	nt	-2	12*	92*	-7	89*
